Sampled rows, rich in hits. Any-hit rate of the full collection: about 2.1%.
zVAD death inh: L929 zVAD cell death inhibition | 0.38% of 220,000 active | AID 1377 | viability rescue, % at 10 µM | L929 zVAD necroptosis rescue, ATP luminescence, 24 h; with zVAD 60 µM;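 active = activation, scaled between plate controls, above about 75%, limit read from the data; inactive = activation under that limit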;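 note: 0% = zVAD with DMSO and 100% = DMSO alone without zVAD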
TNF necrop inh: blocks TNF-alpha induced death of Jurkat FADD-/- cells; Jurkat FADD-/- TNF necroptosis rescue, ATP luminescence, 24 h; 0 = TNF only, 100 = no-TNF cells; activation (protection from cell death), % at 10 µM; 0.068% of 220,000 active; AID 463075;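 active = activation, meaning protection from cell death, of at least 50% relative to plate controls; inactive = activation below 50%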;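 note: necroptosis triggered by 40 ng/mL TNF-alpha added together with compound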
STAT3 activator: STAT3 signaling activation; U3A cells, IL-6 STAT3-luciferase reporter, luminescence; 100% = signal with IL-6 EC80 alone; activation (% of control), % at 5.6 µM; 0.91% of 190,000 active; AID 871;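 active = activation above the screen-wide mean of compound activation plus 3 SD, cut at about 130% in these data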;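 note: 0% = background luminescence of wells with medium and substrate only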
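Test system: Human STAT1-deficient U3A cells with stable STAT3-luciferase reporter | Also added: Interleukin-6, 33 ng/mL | Timing: Compound pre-incubation 1 h before IL-6, then 6 h stimulation at 37 °C | Technique: Luciferase reporter luminescence | Read-out: Percent of IL-6-only median luminescence | Benchmarks: IL-6-only wells as 100% reference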
STAT1 inh: inhibitors of IFN-gamma induced STAT1 signaling | NIH 3T3 STAT1-luciferase reporter, luminescence | inhibition, % at 5.5 µM | 0.35% of 200,000 active;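 active = inhibition above a set limit, the mean inhibition across all tested compounds plus 3 SD, cut at about 34% in these data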;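 note: 0% = IFN-gamma with DMSO and 100% = IFN-gamma with 300 µM nifuroxazide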
STAT3 inh-1: STAT3 signaling inhibition | U3A cells, IL-6 STAT3-luciferase reporter, luminescence; host cell line lacks STAT1 | inhibition, % at 5.5 µM | 0.89% of 190,000 active;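 active = inhibition above the mean inhibition across all screened compounds plus 3 SD, cut at about 44% in these data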;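 note: 0% = DMSO only wells and 100% = 100 µM nifuroxazide control wells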
STAT3 inh-2: confirmation of STAT3 signaling inhibitors. shares compounds with STAT3 inh-1. U3A cells, IL-6 STAT3 luciferase reporter, luminescence; cell line lacks STAT1. inhibition, % at 5.7 µM. 45% of 1,200 active. AID 1265;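 active = inhibition above the hit cutoff computed for the primary STAT3 screen, cut at about 44% in these data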;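 note: 0% = IL-6 plus DMSO and 100% = IL-6 plus nifuroxazide control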
NFkB inh 2: NF-kappaB inhibition in STAT3 inhibitor counter-screen; 36% of 1,200 active; inhibition, % at 5.7 µM; shares compounds with STAT3 inh-1; HEK293T NF-kB luciferase reporter, TNF-alpha induced;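 active = inhibition above the mean of solvent-only control wells plus 3 SD, cutoff set per campaign, cut at about 13% in these data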;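 note: 0% = TNF-alpha with DMSO and 100% = TNF-alpha with MG high control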
STAT1 inh STAT3c: inhibits STAT1, counter-screen to STAT3 inhibitors. shares compounds with STAT3 inh-1. NIH 3T3 STAT1-luciferase reporter, IFN-gamma induced, luminescence. inhibition, % at 5.7 µM. 27% of 1,200 active. AID 1317;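 active = inhibition above the mean plus 3 SD of solvent-only control wells, limit set per screening run, cut at about 16% in these data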;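 note: 0% = DMSO with IFN-gamma and 100% = nifuroxazide control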
* = called active by the depositor; · = no result given.

SMILES	zVAD death inh	TNF necrop inh	STAT3 activator	STAT1 inh	STAT3 inh-1	STAT3 inh-2	NFkB inh 2	STAT1 inh STAT3c
CCCOc1ccc(/C=N/NC(=S)Nc2ccccc2[N+](=O)[O-])c(O)c1	8	-7	24	3	92*	48*	-11	-8
COc1ccc(NC(=O)c2cc3ccccn3n2)cc1	1	-3	67	-23	46*	20	-29	-96
CN(C)Cc1nc2ccccc2c(=O)n1CC(=O)Nc1cccc(S(=O)(=O)N2CCOCC2)c1	0	0	95	5	6	·	·	·
N/C(=N\N=C\c1cccc(O)c1)c1nonc1N	7	-1	49	-7	63*	27	-6	-2
CCOC(=O)N1CCC(NC(=O)C2CCCN(Cc3nc(-c4cccc(Cl)c4)oc3C)C2)CC1 (centres undefined)	0	-9	60	25	54*	38	13*	24*
NC1CCN(c2c(F)cc3c(=O)c(C(=O)O)cn(C4CC4)c3c2Cl)C1 (centres undefined)	0	0	·	·	·	·	·	·
CCc1nc(C)cn1S(=O)(=O)c1cc(C)c(OC)c(C)c1C	-1	-12	57	21	54*	45*	10	17*
Cc1ccc(NC(=O)c2ccc3c(c2)OCCO3)cc1	1	-3	35	7	77*	42	2	-84
O=[N+]([O-])c1ccc(S(=O)(=O)CC(CN2CCOCC2)N2CCOCC2)cc1 (centres undefined)	0	7	102	-2	0	·	·	·
O=C(CSc1nc2ccccc2o1)N1CCN(S(=O)(=O)c2ccc3ccccc3c2)CC1	0	1	93	0	9	·	·	·
Cc1ccn2cc(-c3cccc([N+](=O)[O-])c3)nc2c1	0	-2	52	23	59*	30	-2	-76
COc1ccc(-c2nsc3c(N4CCCCC4)ncnc23)cc1	0	1	20	25	102*	75*	60*	16
N#C/C(=C\c1ccc(N2CCOCC2)o1)c1nc2ccccc2[nH]1	3	-1	45	-66	66*	14	-28	-163
FC(F)Oc1ccc(-n2cc(-c3ccccc3)[n+]3c2CCCCC3)cc1	0	0	·	·	·	·	·	·
Cc1onc(-c2ccccc2Cl)c1C(=O)OCn1nnc2ccccc2c1=O	0	-1	108	7	-3	·	·	·
C[C@H](NC(=O)c1nc[nH]c1C(=O)N[C@@H](C)c1ccccc1)C(=O)OC(C)(C)C	-1	0	·	6	·	·	·	·
COc1ccc(-c2nc3ccccc3[nH]2)cc1	-3	-15	50	15	60*	37	2	-45
CCOC(=O)c1ccc(NC(=O)c2nc[nH]c2C(=O)N[C@@H](Cc2ccccc2)C(=O)OC(C)(C)C)cc1	0	1	·	·	·	·	·	·
Cn1cc([N+](=O)[O-])c(C(=O)Nc2nc(-c3ccc(Cl)cc3)cs2)n1	1	-10	53	24	60*	35	18*	11
O=C(CNc1ccc2ccccc2c1)N/N=C/c1ccc(OC(=O)/C=C/c2ccco2)cc1	·	-11	123	-19	-22	·	·	·
Cc1nc(COC(=O)c2ccc(CO)cc2)cs1	0	1	104	-8	-2	·	·	·
CCOC(=O)C1=C2SCC(=O)N2C(N)=C(C#N)C1	0	0	103	-5	0	·	·	·
CCOC(=O)c1sc(NC(=O)c2cc3ccccc3o2)nc1C	1	1	64	-48	47*	2	-38	-65
N#Cc1ccc(N2CCCC2C(=O)O)c([N+](=O)[O-])c1 (centres undefined)	2	-1	109	0	-8	·	·	·
COc1ccc(CN(C)C(C)C(=O)Nc2ccc(S(=O)(=O)N3CCCC3)cc2)c(OC)c1OC (centres undefined)	-2	-2	64	26	45*	32	3	18*
SMILES	zVAD death inh	TNF necrop inh	STAT3 activator	STAT1 inh	STAT3 inh-1	STAT3 inh-2	NFkB inh 2	STAT1 inh STAT3c
COCCn1c(C)cc(C(=O)COC(=O)c2ccc[nH]c2=O)c1C	1	0	59	28	48*	2	-4	-14
CC(C)c1ccccc1NC(=S)N1CCN(S(=O)(=O)c2cccs2)CC1	1	0	110	-12	-4	·	·	·
CCCCN1C(C)=CC(=C2C(=O)c3ccccc3C2=O)C=C1C	62	2	43	18	71*	16	-26	-132
CCOc1ccc2nc(NC(=O)c3ccoc3C)sc2c1	0	-21	38	32	79*	47*	14*	-67
CC(C)c1ccc(NC(=O)c2csnn2)cc1	0	-1	64	-50	45*	8	-21	-79
CCCN1C(=O)/C(=C\c2nc3ccccc3c(=O)[nH]2)c2ccccc21	8	2	91	-4	12	·	·	·
O=C(c1cc([N+](=O)[O-])ccc1Cl)N1CCN(c2ccc([N+](=O)[O-])cc2)CC1	-1	1	94	-3	5	·	·	·
COc1cccc(OCCSc2nnc3sc4ccccc4n23)c1	0	-2	88	-3	14	·	·	·
c1ccc(Nc2ncnc3c2oc2ccccc23)cc1	0	-2	102	-35	0	·	·	·
COc1ccc(CCN2CN(S(=O)(=O)c3ccc(OC)cc3)c3nc4ccccc4nc32)cc1	0	3	95	-6	4	·	·	·
O=c1oc2ccccc2n1CSc1nc2ccccc2s1	1	2	115	-40	-10	·	·	·
COc1cccc(-c2ccc(C#N)c(SCC(=O)NCc3ccco3)n2)c1	1	0	95	3	8	·	·	·
CCCCc1ccc(NC(=O)c2cnccn2)cc1	0	-1	48	26	62*	29	-23	-66
O=S(=O)(c1ccc(N2CCN(c3ccc(F)cc3)CC2)cc1)N1CCCC1	0	0	92	-3	11	·	·	·
O=C(Nc1cnn(Cc2c(Cl)cccc2Cl)c1)c1ccc([N+](=O)[O-])cc1	0	0	93	-7	14	·	·	·
Nc1[nH]n(-c2ccccc2)c(=O)c1N=Nc1ccc2c(c1)OCCO2	1	-1	65	-22	45*	10	-15	-94
Cn1c(=O)n(C)c2cc([N+](=O)[O-])c(N3CCN(C(=O)c4ccccc4Br)CC3)cc21	0	-5	72	30	38	·	·	·
O=C1C2CC=C(Cl)CC2C(=O)N1CCc1ccccc1 (centres undefined)	0	-4	95	6	10	·	·	·
Cn1c(=O)n(C)c2cc([N+](=O)[O-])c(N3CCN(C(=O)c4ccccc4Cl)CC3)cc21	-1	-13	53	18	63*	40	9	11
COC(=O)c1ccc(-c2nc3ccccc3[nH]2)cc1	0	-11	57	-23	52*	22	-23	-91

Screens: PubChem BioAssay, several laboratories
